{
  "source": "ChEMBL document CHEMBL1122111",
  "about": "“Allergenic alpha-methylene-gamma-butyrolactones. Stereospecific syntheses of (+)- and (-)-gamma-methyl-alpha-methylene-gamma-butyrolactones. A study of the specificity of (+) and (-) enantiomers in inducing allergic contact dermatitis” (1982)",
  "format_in_all_cases": "functional",
  "key": {"Cavia porcellus [1]": {"species": "Cavia porcellus", "assay": "Tested for effect on guinea pigs sensitized with (S)5-Methyl-3-methylene-dihydro- furan-2-one,av is calculated by adding the test intensity and divided by the number of animals", "how_it_was_run": "(§1)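 Sensitization: female albino Hartley guinea pigs (250–300 g) were given three alternate-day 0.1-mL intradermal nuchal injections of 1:1 FCA/saline emulsion containing 5% (−)-enantiomer. Challenge after 2 weeks rest used 0.25 mL of 1% or 2% methylene chloride solution on a 2-cm2 area, read every 24 h. The scale was 0 (none) to 3 (erythema/swelling beyond area); av = summed scores/animals.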"}, "Cavia porcellus [2]": {"species": "Cavia porcellus", "assay": "Tested for effect on guinea pigs sensitized with (R)-5-Methyl-3-methylene -dihydro -furan-2-one,number of animals showing erythema covering the part of the test area", "how_it_was_run": "(§2)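 Female albino Hartley guinea pigs (250–300 g) received three 0.1-mL intradermal nuchal injections on alternate days of a 1:1 FCA/saline emulsion with 5% (+)-enantiomer. After 2 weeks rest, 0.25 mL of 1% or 2% methylene chloride solution was deposited on a 2-cm2 circle and read every 24 h. Erythema/swelling was scored 0–3; av = summed intensities divided by animal number.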"}, "Cavia porcellus [3]": {"species": "Cavia porcellus", "assay": "Tested for effect on guinea pigs sensitized with (R)-5-Methyl-3-methylene -dihydro -furan-2-one,number of animals showing erythema covering the whole test area", "how_it_was_run": "as §2"}, "Cavia porcellus [4]": {"species": "Cavia porcellus", "assay": "Tested for effect on guinea pigs sensitized with (S)5-Methyl-3-methylene-dihydro- furan-2-one; Number of sensitive animals out of 8 tested", "how_it_was_run": "as §1"}, "Cavia porcellus [5]": {"species": "Cavia porcellus", "assay": "Tested for effect on guinea pigs sensitized with (S)5-Methyl-3-methylene-dihydro- furan-2-one number of animals showing erythema and swelling of the test area.", "how_it_was_run": "as §1"}, "Cavia porcellus [6]": {"species": "Cavia porcellus", "assay": "Tested for effect on guinea pigs sensitized with (+/-)-5-Methyl-3-methylene-dihydro-furan-2-one,number of animals showing erythema covering the part of the test area", "how_it_was_run": "(§3)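 Female albino Hartley guinea pigs (250–300 g), sensitized by three intradermal nuchal injections of 0.1 mL on alternate days. The emulsion was 1:1 FCA/saline with 10% racemate (5% of each antipode). After 2 weeks rest, 0.25 mL of 1% or 2% methylene chloride solution was applied to a 2-cm2 area. Reactions were scored 0–3 every 24 h; av = summed scores/animals.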"}, "Cavia porcellus [7]": {"species": "Cavia porcellus", "assay": "Tested for effect on guinea pigs sensitized with (+/-)-5-Methyl-3-methylene-dihydro-furan-2-one,number of animals showing erythema covering the whole test area", "how_it_was_run": "as §3"}, "Cavia porcellus [8]": {"species": "Cavia porcellus", "assay": "Tested for effect on guinea pigs sensitized with (S)5-Methyl-3-methylene-dihydro- furan-2-one number of animals showing erythema covering the part of the test area", "how_it_was_run": "as §1"}, "Cavia porcellus [9]": {"species": "Cavia porcellus", "assay": "Tested for effect on guinea pigs sensitized with (+/-)-5-Methyl-3-methylene-dihydro-furan-2-one, av is calculated by adding the test intensity and divided by the number of animals", "how_it_was_run": "as §3"}, "Cavia porcellus [10]": {"species": "Cavia porcellus", "assay": "Tested for effect on guinea pigs sensitized with (R)-5-Methyl-3-methylene -dihydro -furan-2-one, number of animals showing erythema and swelling of the test area", "how_it_was_run": "as §2"}, "Cavia porcellus [11]": {"species": "Cavia porcellus", "assay": "Tested for effect on guinea pigs sensitized with (+/-)-5-Methyl-3-methylene-dihydro-furan-2-one, Number of sensitive animals out of 8 tested", "how_it_was_run": "as §3"}, "Cavia porcellus [12]": {"species": "Cavia porcellus", "assay": "Tested for effect on guinea pigs sensitized with (R)-5-Methyl-3-methylene -dihydro -furan-2-one,number of animals showing no reaction", "how_it_was_run": "as §2"}, "Cavia porcellus [13]": {"species": "Cavia porcellus", "assay": "Tested for effect on guinea pigs sensitized with (S)5-Methyl-3-methylene-dihydro- furan-2-one number of animals showing no reaction", "how_it_was_run": "as §1"}, "Cavia porcellus [14]": {"species": "Cavia porcellus", "assay": "Tested for effect on guinea pigs sensitized with (+/-)-5-Methyl-3-methylene-dihydro-furan-2-one number of animals showing erythema and swelling of the test area", "how_it_was_run": "as §3"}, "Cavia porcellus [15]": {"species": "Cavia porcellus", "assay": "Tested for effect on guinea pigs sensitized with (S)5-Methyl-3-methylene-dihydro- furan-2-onenumber of animals showing erythema covering the whole test area", "how_it_was_run": "as §1"}, "Cavia porcellus [16]": {"species": "Cavia porcellus", "assay": "Tested for effect on guinea pigs sensitized with (+/-)-5-Methyl-3-methylene-dihydro-furan-2-one,number of animals showing no reaction", "how_it_was_run": "as §3"}, "Cavia porcellus [17]": {"species": "Cavia porcellus", "assay": "Tested for effect on guinea pigs sensitized with (R)-5-Methyl-3-methylene -dihydro -furan-2-one, Number of sensitive animals out of 8 tested", "how_it_was_run": "as §2"}, "Cavia porcellus [18]": {"species": "Cavia porcellus", "assay": "Tested for effect on guinea pigs sensitized with (R)-5-Methyl-3-methylene -dihydro -furan-2-one,av is calculated by adding the test intensity and divided by the number of animals", "how_it_was_run": "as §2"}},
  "data": [
    {"smiles": "C=C1C[C@@H](C)OC1=O", "values": [
      {"measurement": "av", "setting": "Cavia porcellus [1]", "value": 0.8},
      {"measurement": "Skin tests intensity", "setting": "Cavia porcellus [2]", "value": 1},
      {"measurement": "Skin tests intensity", "setting": "Cavia porcellus [3]", "value": 4},
      {"measurement": "No. of sensitive animals", "setting": "Cavia porcellus [4]", "value": 8},
      {"measurement": "Skin tests intensity", "setting": "Cavia porcellus [5]", "value": 0},
      {"measurement": "Skin tests intensity", "setting": "Cavia porcellus [6]", "value": 1},
      {"measurement": "Skin tests intensity", "setting": "Cavia porcellus [7]", "value": 1},
      {"measurement": "Skin tests intensity", "setting": "Cavia porcellus [8]", "value": 3},
      {"measurement": "av", "setting": "Cavia porcellus [9]", "value": 1.7},
      {"measurement": "Skin tests intensity", "setting": "Cavia porcellus [10]", "value": 3},
      {"measurement": "No. of sensitive animals", "setting": "Cavia porcellus [11]", "value": 8},
      {"measurement": "Skin tests intensity", "setting": "Cavia porcellus [12]", "value": 0},
      {"measurement": "Skin tests intensity", "setting": "Cavia porcellus [13]", "value": 0},
      {"measurement": "Skin tests intensity", "setting": "Cavia porcellus [14]", "value": 6},
      {"measurement": "Skin tests intensity", "setting": "Cavia porcellus [15]", "value": 5},
      {"measurement": "Skin tests intensity", "setting": "Cavia porcellus [16]", "value": 0},
      {"measurement": "No. of sensitive animals", "setting": "Cavia porcellus [17]", "value": 8},
      {"measurement": "av", "setting": "Cavia porcellus [18]", "value": 1.3}
    ]}
  ]
}
